≈ marks a conversion by molar mass, not a printed value.
How the values were obtained:
Escherichia coli [1] = experiment: Antimicrobial activity against Escherichia coli K-12 harboring gyrA L83, Y87 and parC K84 mutant gene by agar dilution method; assay type: functional
Escherichia coli [2] = experiment: Antimicrobial activity against Escherichia coli harboring gyrA L83, Y87, parC I80, G84 and parE A458 mutant gene by agar dilution method
Escherichia coli [3] = experiment: Antimicrobial activity against Escherichia coli […] harboring gyrA L83, N87, parC I80, K84 and parE D460 mutant gene by agar dilution method; assay type: functional, K-12
Outline: (§1)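 Clinical E. coli isolates, with topoisomerase QRDR genotype (gyrA, gyrB, parC, parE) found by PCR sequencing. MICs for ciprofloxacin, gatifloxacin, levofloxacin and norfloxacin were measured by CLSI agar dilution using a modified dilution scheme. Where the agar dilution MIC was <1 μg/ml, the value came from at least two Etest measurements.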

Escherichia coli [4] = experiment: Antimicrobial activity against Escherichia coli K-12 harboring gyrA L83, Y87 and parC I80, G84 mutant gene by agar dilution method; assay type: functional
Escherichia coli [5] = experiment: Antimicrobial activity against Escherichia coli […] harboring gyrA L83, Y87, parC I80 and parE A458 mutant gene by agar dilution method; assay type: functional, K-12; outline: as §1
Escherichia coli [6] = experiment: Antimicrobial activity against […] harboring gyrA L83, N87, gyrB T471 and parC I80, G84 mutant gene by agar dilution method; assay type: functional, K-12; outline: as §1
Escherichia coli [7] = experiment: Antimicrobial activity against Escherichia coli K-12 harboring gyrA L83, N87 and parC I80, G84 mutant gene by agar dilution method; assay type: functional
Escherichia coli [8] = experiment: Antimicrobial activity against […] harboring gyrA L83, N87, parC I80 and parE […] mutant gene by agar dilution method; assay type: functional, K-12; outline: as §1
Escherichia coli [9] = experiment: Antimicrobial activity against Escherichia coli K-12 harboring gyrA L83, Y87 and parC I80 mutant gene by agar dilution method; assay type: functional
Escherichia coli [10] = experiment: Antimicrobial activity against Escherichia coli K-12 harboring gyrA L83, N87 and parC K84 mutant gene by agar dilution method; assay type: functional
Escherichia coli [11] = experiment: Antimicrobial activity against Escherichia coli K-12 harboring by agar dilution method; assay type: functional
Escherichia coli [12] = experiment: Antimicrobial activity against Escherichia coli K-12 harboring gyrA L83, N87 and parC I80 mutant gene by agar dilution method; assay type: functional
Escherichia coli [13] = experiment: Antimicrobial activity against Escherichia coli K-12 harboring gyrA A83 mutant gene by agar dilution method; assay type: functional
Escherichia coli [14] = experiment: Antimicrobial activity against Escherichia coli K-12 harboring gyrA L83, Y87 mutant gene by agar dilution method; assay type: functional
Escherichia coli [15] = experiment: Antimicrobial activity against Escherichia coli […] harboring gyrA L83, N87, parC I80 and parE M464 mutant gene by agar dilution method; assay type: functional, K-12; outline: as §1
Escherichia coli [16] = experiment: Antimicrobial activity against Escherichia coli K-12 harboring gyrA L83, N87 mutant gene by agar dilution method; assay type: functional

| SMILES | MIC (Escherichia coli [1]) [µg/mL] | MIC (Escherichia coli [2]) [µg/mL] | MIC (Escherichia coli [3]) [µg/mL] | MIC (Escherichia coli [4]) [µg/mL] | MIC (Escherichia coli [5]) [µg/mL] | MIC (Escherichia coli [6]) [µg/mL] | MIC (Escherichia coli [7]) [µg/mL] | MIC (Escherichia coli [8]) [µg/mL] | MIC (Escherichia coli [9]) [µg/mL] | MIC (Escherichia coli [10]) [µg/mL] | MIC (Escherichia coli [11]) [µg/mL] | MIC (Escherichia coli [12]) [µg/mL] | MIC (Escherichia coli [13]) [µg/mL] | MIC (Escherichia coli [14]) [µg/mL] | MIC (Escherichia coli [15]) [µg/mL] | MIC (Escherichia coli [16]) [µg/mL] |
| --- | --- | --- | --- | --- | --- | --- | --- | --- | --- | --- | --- | --- | --- | --- | --- | --- |
| O=C(O)c1cn(C2CC2)c2cc(N3CCNCC3)c(F)cc2c1=O [CIPROFLOXACIN] | 500 (≈ 1510 µM) | 300 (≈ 905 µM) | 200 (≈ 604 µM) | 40 (≈ 121 µM) |  |  |  |  |  |  |  |  |  |  |  |  |
| COc1c(N2CCNC(C)C2)c(F)cc2c(=O)c(C(=O)O)cn(C3CC3)c12 (stereo unspecified) [GATIFLOXACIN] | 30 (≈ 79.9 µM) | 30 (≈ 79.9 µM) | 20 (≈ 53.3 µM) | 10 (≈ 26.6 µM) | 20 (≈ 53.3 µM) | 20 (≈ 53.3 µM) | 10 (≈ 26.6 µM) | 10 (≈ 26.6 µM) | 10 (≈ 26.6 µM) | 30 (≈ 79.9 µM) | 0.007 (≈ 0.0186 µM) | 10 (≈ 26.6 µM) | 0.094 (≈ 0.25 µM) | 0.5 (≈ 1.33 µM) | 20 (≈ 53.3 µM) | 10 (≈ 26.6 µM) |
| C[C@H]1COc2c(N3CCN(C)CC3)c(F)cc3c(=O)c(C(=O)O)cn1c23.C[C@H]1COc2c(N3CCN(C)CC3)c(F)cc3c(=O)c(C(=O)O)cn1c23.O [LEVOFLOXACIN] | 50 | 200 | 50 | 50 | 50 | 30 | 50 | 20 | 10 | 50 |  | 8 | 0.168 | 2 | 50 | 10 |
| CCn1cc(C(=O)O)c(=O)c2cc(F)c(N3CCNCC3)cc21 [NORFLOXACIN] | 1000 (≈ 3130 µM) | 1000 (≈ 3130 µM) | 400 (≈ 1250 µM) | 100 (≈ 313 µM) | 300 (≈ 939 µM) | 200 (≈ 626 µM) | 200 (≈ 626 µM) | 50 (≈ 157 µM) | 50 (≈ 157 µM) | 200 (≈ 626 µM) | 0.023 (≈ 0.072 µM) | 10 (≈ 31.3 µM) | 0.194 (≈ 0.608 µM) | 8 (≈ 25.1 µM) | 400 (≈ 1250 µM) | 10 (≈ 31.3 µM) |

Source: ChEMBL document CHEMBL1629564, “Mechanisms accounting for fluoroquinolone resistance in Escherichia coli clinical isolates” (2009)
